From ChEMBL document CHEMBL1130337 (J Med Chem, 1997) come the findings set out here.

Assay [1] is filed under the species Rattus norvegicus. Description: Compound was evaluated by measuring the ability to influence forskolin-stimulated cAMP formation in adult rat cerebral cortical slices. The assay is classed as functional. The gist of the method:
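Adult rat cerebral cortical slices; cAMP formation stimulated with forskolin (30 µM), and suppression of that cAMP formation measured. EC50 values derived from concentration-response curves.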
(In general: Cyclic AMP is a second messenger, typically raised through Gs and lowered through Gi signalling.)

Assay [2] in a line: Inhibitory concentration against ACPD-sensitive radioligand [3H]glutamate binding to Group II Metabotropic glutamate receptor in rat forebrain membranes. Type of assay: cell membranes, Membrane. The method in brief: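 Rat forebrain membranes; displacement of ACPD-sensitive [3H]glutamate binding (10 nM radioligand).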
In another assay the target is Glutamate NMDA receptor. Put plainly: Inhibitory concentration against radioligand [3H]CGS-19,755 binding to N-methyl-D-aspartate glutamate receptor in rat forebrain membranes. Type of assay: cell membranes, Membrane. The gist of the method: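 Rat forebrain membranes; displacement of [3H]CGS19755 (10 nM) binding. Compounds screened at concentrations up to 100 µM (triplicate analysis at 1, 10 and 100 µM).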

The species named for assay [3] is Rattus norvegicus. Put plainly: Compound was evaluated by measuring the ability to influence stimulated basal [3H]-IP formation in adult rat cerebral cortical slices. Type of assay: functional. The method in brief: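 Rat cerebral cortical slices labeled for [3H]phosphoinositide hydrolysis; accumulation of tritiated inositol monophosphates ([3H]IP) measured against basal levels. Concentrations tested up to 300 µM.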

The target of assay [4] is Glutamate receptor ionotropic, kainate. Description: Inhibitory concentration against radioligand [3H]-Kainate binding to Ionotropic glutamate receptor kainate in rat forebrain membranes. The assay is classed as cell membranes, Membrane. The gist of the method:
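Rat forebrain membranes; displacement of [3H]kainate (5 nM) binding. Compounds screened at concentrations up to 100 µM (triplicate analysis at 1, 10 and 100 µM).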

Assay [5] addresses Glutamate receptor ionotropic, AMPA (Rattus norvegicus, UniProt P19490+P19491+P19492+P19493). Put plainly: Inhibitory concentration against radioligand [3H]AMPA binding to Ionotropic glutamate receptor AMPA in rat forebrain membranes. Type of assay: cell membranes, Membrane.
The species entered for assay [6] is Mus musculus. Put plainly: Oral effective dose evaluated in mice by mouse limbic seizure assay. Type of assay: functional, Limbic system. The gist of the method: (§1)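 Male NIH Swiss mice (20-25 g) given test drug ip or po 30 min before unilateral intracerebral 1S,3R-ACPD (400 nmol), injected 2 mm lateral to bregma at 3.7 mm depth. Scored as the number of animals showing limbic seizures (clonic forelimb contractions, rearing, falling) during the observation period. ED50 in mg/kg.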

Assay [7] deals with Mus musculus. Description: Intraperitoneal effective dose evaluated in mice by mouse limbic seizure assay. Type of assay: functional, Limbic system. The method in brief: as §1
Assay [8] is filed under the species Mus musculus. Put plainly: Oral effective dose was evaluated in mice by automated elevated plus-maze assay. Type of assay: functional. The gist of the method: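 Male NIH Swiss mice (20-35 g), acclimated ≥3 days on a 12 h light/dark cycle, dosed 30 min before a 5-min test on an automated elevated plus maze. Mice started on the closed platform; closed arm, open arm and nosepoke counts recorded. Dose-response for open arm activity gives the ED50 (mg/kg).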

In general, EC50 refers to the concentration at which the effect is half-maximal. Read a low EC50 as higher potency in that assay. For orientation: IC50 means the midpoint of a concentration-inhibition curve. For `N[C@H](C(=O)O)[C@H]1C[C@@H]1C(=O)O`, the EC50 in the assay filed under Rattus norvegicus [1] (Rattus norvegicus) came out at 1.1 µM; in the assay filed under Rattus norvegicus [3], 25.4 µM. Besides, the IC50 in assay [2] was 0.454 µM; on Glutamate NMDA receptor it was above 100 µM; in assay [4], above 100 µM.
Consider `N[C@]1(C(=O)O)CC[C@H]2[C@H](C(=O)O)[C@H]21` (racemic), for which the IC50 is above 100 µM in [2], 62.4 µM on Glutamate NMDA receptor, above 100 µM in [5] and above 100 µM in assay [4].
Turning to `N[C@@]1(C(=O)O)CC[C@H]2[C@H](C(=O)O)[C@H]21` (racemic), it took 0.086 µM to reach a half-maximal effect in the assay filed under Rattus norvegicus [1] (EC50). The same compound displayed an IC50 in [2] of 0.318 µM.
As a reminder, the ED50 is the dose at which the effect has come halfway, by size or by number of responders. As for `N[C@@]1(C(=O)O)CC[C@H]2[C@H](C(=O)O)[C@H]21` (stereo in doubt; (+)-9), the ED50 stood at 45.6 mg/kg in the assay filed under Mus musculus [6], 17 mg/kg in the assay with Mus musculus [7] and 0.5 mg/kg in the assay filed under Mus musculus [8]. For the same compound, the EC50 is 0.055 µM in the assay filed under Rattus norvegicus [1] and above 300 µM in the assay listed under Rattus norvegicus [3]. In assay [2], this compound came in with an IC50 of 0.18 µM.
On to `N[C@@]1(C(=O)O)CC[C@H]2[C@H](C(=O)O)[C@H]21` (stereo in doubt; (-)-9), for which, in the assay filed under Rattus norvegicus [1], the EC50 was above 300 µM. For the same compound, the IC50 (in assay [2]; on Glutamate NMDA receptor; in [5]; in assay [4]) was above 100 µM each time. For the same compound, in the assay on Mus musculus [7], the ED50 is above 100 mg/kg.
